Experimental data as given in ChEMBL document CHEMBL4613307, “Sigma Receptor Ligands Carrying a Nitric Oxide Donor Nitrate Moiety: Synthesis, In Silico, and Biological Evaluation” (ACS Med Chem Lett, 2020).
Calls of active or inactive are those of the source. No cut-off for these calls is given here.

How the values were obtained:
[1] = biological target: Sigma non-opioid intracellular receptor 1 (Cavia porcellus, UniProt Q60492); assay: Displacement of [3H]-(+)-pentazocine from sigma1 receptor in guinea pig brain membranes incubated for 1 hr by liquid scintillation counting method; assay type: cell membranes, Membrane
Chain of Sigma non-opioid intracellular receptor 1 (Q60492 whole entry): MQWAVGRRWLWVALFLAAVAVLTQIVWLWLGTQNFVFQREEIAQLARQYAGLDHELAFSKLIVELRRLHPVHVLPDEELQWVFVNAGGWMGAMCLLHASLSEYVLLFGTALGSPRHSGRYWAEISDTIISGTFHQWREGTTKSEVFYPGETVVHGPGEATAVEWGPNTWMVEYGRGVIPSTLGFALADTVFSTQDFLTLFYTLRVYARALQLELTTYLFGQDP
How it was run: (§1)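 Radioligand binding at σ1 and σ2 receptors, with [3H]DTG as the σ2 radioligand. Ki given as mean ± SD of at least two experiments run in triplicate.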

[2] = Drug metabolism in Tris-HCl buffer assessed as amount of nitrite released at 100 uM and 37 degree C after 30 mins in presence of nitrate reductase and NADPH by Griess reagent based spectrophotometric analysis; assay type: physicochemical; details: 0.5 h
How it was run: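 Test agents at 100 μM incubated in Tris-HCl buffer at 37 °C for 30 min; total nitrite measured with Griess reagent.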

HFF-1 [3] = assay: Cytotoxicity against human HFF1 cells assessed as reduction in cell viability at 100 uM after 24 hrs by MTT assay relative to control; assay type: cell-based; details: hff-1, 24 h
[4] = biological target: T1, Sigma intracellular receptor 2 (Homo sapiens, UniProt Q5BJF2); assay: Displacement of [3H]-di-o-tolylguanidine from sigma2 receptor (unknown origin) incubated for 1 hr in presence of (+)SKF10047 by liquid scintillation counting method; how it was run: as §1
T1 sequence (Q5BJF2 whole entry): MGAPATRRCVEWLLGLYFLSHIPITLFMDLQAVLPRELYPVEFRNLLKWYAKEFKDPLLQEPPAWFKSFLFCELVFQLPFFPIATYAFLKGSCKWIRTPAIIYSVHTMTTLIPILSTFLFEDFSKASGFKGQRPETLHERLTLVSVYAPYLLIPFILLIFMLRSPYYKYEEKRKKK

MCF7 [5] = assay: Cytotoxicity against human MCF7 cells assessed as reduction in cell viability after 24 hrs by MTT assay; assay type: functional, cell-based; details: MCF7, 24 h
How it was run: (§2)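 MTT viability assay in Caco-2, MCF-7 and HFF-1 cells; top tested concentration 100 μM. IC50 given as mean ± SD of at least two experiments run in quadruplicate.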

HFF-1 [6] = assay: Cytotoxicity against human HFF1 cells assessed as reduction in cell viability after 24 hrs by MTT assay; assay type: cell-based; details: HFF-1, 24 h; how it was run: as §2
Caco-2 [7] = assay: Cytotoxicity against human Caco2 cells assessed as reduction in cell viability after 24 hrs by MTT assay; assay type: functional, cell-based; details: Caco-2, 24 h; how it was run: as §2
MCF7 [8] = assay: Cytotoxicity against human MCF7 cells assessed as reduction in cell viability at 100 uM after 24 hrs by MTT assay relative to control; assay type: functional
Caco-2 [9] = assay: Cytotoxicity against human Caco2 cells assessed as reduction in cell viability at 100 uM after 24 hrs by MTT assay relative to control; assay type: functional
[10] = biological target: T1, Sigma intracellular receptor 2; assay: Displacement of [3H]-di-o-tolylguanidine from sigma2 receptor (unknown origin) at 10 uM incubated for 1 hr in presence of (+)SKF10047 by liquid scintillation counting method relative to control
[11] = biological target: Sigma non-opioid intracellular receptor 1 (Cavia porcellus) (UniProt Q60492); assay: Displacement of [3H]-(+)-pentazocine from sigma1 receptor in guinea pig brain membranes at 10 uM incubated for 1 hr by liquid scintillation counting method relative to control; assay type: cell membranes; details: Membrane
Chain of Sigma non-opioid intracellular receptor 1 (Cavia porcellus) (Q60492 whole entry): as the sequence (Q60492 whole entry) above

MCF7 [12] = assay: Cytotoxicity against human MCF7 cells assessed as restoration of cell viability loss at IC50 after 24 hrs in presence of AC927 by MTT assay; assay type: functional, cell-based
How it was run: (§3)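 MCF-7 cells given the test agent at its viability-reducing concentration together with 1 μM σ1 agonist (+)-pentazocine or 1 μM σ2 antagonist 1-phenethylpiperidine (AC927); viability read by MTT.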

MCF7 [13] = assay: Cytotoxicity against human MCF7 cells assessed as restoration of cell viability loss at IC50 after 24 hrs in presence of PTZ by MTT assay; assay type: functional, cell-based; how it was run: as §3

Row | SMILES | Ki [1] | Ki [4] | IC50 (MCF7 [5]) | Activity (MCF7 [8]) | also measured
1 | O=C(NCCCCCN1CCC(Cc2ccccc2)CC1)c1cccc(CO[N+](=O)[O-])c1 | 50 nM | 142 nM |  |  | 
2 | O=C(O)c1ccc(CO[N+](=O)[O-])cc1 | > 10000 nM | > 10000 nM | > 100000 nM | <50% | inhibition [10]: < 50%; inhibition [11]: < 50%
3 | C[C@@H]1CCO[C@H]2Cn3cc(C(=O)NCc4ccc(F)cc4F)c(=O)c(O)c3C(=O)N12 [DOLUTEGRAVIR] |  | 18 nM |  |  | 
4 | O=C(Cc1ccc(CO[N+](=O)[O-])cc1)NC1CCN(Cc2ccccc2)CC1 | 170 nM | 2510 nM |  |  | 
5 | O=C(NCCCCCN1CCC(Cc2ccccc2)CC1)c1ccc(CO[N+](=O)[O-])cc1 | 93 nM | 70 nM |  |  | 
6 | O=C(NCCCCN1CCC(Cc2ccccc2)CC1)c1cccc(CO[N+](=O)[O-])c1 | 148 nM | 75 nM |  |  | 
7 | O=C(NCCN1CCC(Cc2ccccc2)CC1)c1cccc(CO[N+](=O)[O-])c1 | 49 nM | 330 nM | 36000 nM |  | Drug metabolism [2]: 13 µM; Activity (HFF-1 [3]): < 50%; IC50 (HFF-1 [6]): > 100000 nM; IC50 (Caco-2 [7]): 59000 nM
8 | O=C(NC1CCN(Cc2ccccc2)CC1)c1cccc(CO[N+](=O)[O-])c1 | 24 nM | 19 nM |  |  | 
9 | O=C(NCCCN1CCC(Cc2ccccc2)CC1)c1ccc(CO[N+](=O)[O-])cc1 | 145 nM | 230 nM |  |  | 
10 | Cc1ccc(C(=O)NCCCCN2CCC(Cc3ccccc3)CC2)cc1 | 62 nM | 127 nM | 87000 nM | <50% | 
11 | O=C(NCCCN1CCC(Cc2ccccc2)CC1)c1cccc(CO[N+](=O)[O-])c1 | 64 nM | 93 nM |  |  | 
12 | COc1cccc2c1C(=O)c1c(O)c3c(c(O)c1C2=O)C[C@@](O)(C(=O)CO)C[C@@H]3O[C@H]1C[C@H](N)[C@H](O)[C@H](C)O1 [DOXORUBICIN] |  |  |  |  | Activity (HFF-1 [3]): < 50%; IC50 (HFF-1 [6]): > 100000 nM; IC50 (Caco-2 [7]): 21000 nM

More lines, main results first:

Row | Ki [1] | Ki [4] | SMILES | IC50 (MCF7 [5]) | Activity (MCF7 [8]) | also measured
13 | 22 nM | 270 nM | O=C(NC1CCN(Cc2ccccc2)CC1)c1ccc(CO[N+](=O)[O-])cc1 | > 100000 nM | <50% | Drug metabolism [2]: 6.3 µM; Activity (HFF-1 [3]): < 50%; IC50 (HFF-1 [6]): > 100000 nM; IC50 (Caco-2 [7]): > 100000 nM; Activity (Caco-2 [9]): <50%
14 | 19 nM | 320 nM | O=C(Cc1cccc(CO[N+](=O)[O-])c1)NC1CCN(Cc2ccccc2)CC1 | > 100000 nM | <50% | Drug metabolism [2]: 1.3 µM; Activity (HFF-1 [3]): < 50%; IC50 (HFF-1 [6]): > 100000 nM; IC50 (Caco-2 [7]): > 100000 nM; Activity (Caco-2 [9]): <50%
15 | > 10000 nM | > 10000 nM | Cc1ccc(C(=O)O)cc1 [4-METHYLBENZOIC ACID] | > 100000 nM | <50% | inhibition [10]: < 50%; inhibition [11]: < 50%
16 | > 10000 nM | > 10000 nM | O=C(O)c1ccc(CO)cc1 | > 100000 nM | <50% | inhibition [10]: < 50%; inhibition [11]: < 50%
17 | 89 nM | 2670 nM | O=C(NCCN1CCC(Cc2ccccc2)CC1)c1ccc(CO[N+](=O)[O-])cc1 |  |  | 
18 | 250 nM | 89 nM | O=C(NCCCCN1CCC(Cc2ccccc2)CC1)c1ccc(CO[N+](=O)[O-])cc1 | 26000 nM |  | Drug metabolism [2]: 13 µM; Activity (HFF-1 [3]): < 50%; IC50 (HFF-1 [6]): > 100000 nM; IC50 (Caco-2 [7]): 28000 nM; Activity (MCF7 [12]): inactive; Activity (MCF7 [13]): inactive
19 | 711 nM | 2600 nM | O=C(NCCCCN1CCC(Cc2ccccc2)CC1)c1ccc(CO)cc1 | > 100000 nM | <50% | 
